The source of these data is ChEMBL document CHEMBL1122990, “Cyclic melanotropins. 9. 7-D-Phenylalanine analogues of the active-site sequence” (J Med Chem, 1985).

For one assay, the system named is frog. The assay is described as follows: Potency in the frog (Rana pipiens) skin bioassay relative to alpha-MSH. The assay is classed as functional. In short, it runs like this:
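In vitro Rana pipiens skin bioassay scoring melanosome dispersion as skin darkening. Solutions were made by serial dilution from a 10⁻⁴ M stock. Responses are the mean ± SE of 6 or more skins. Potency was calculated along the linear portion of the dose-response curve and standardized to α-MSH = 1.00.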

The subject of another assay is lizara. Put plainly: Potency in the lizard (Anolis carolinensis) skin bioassay relative to alpha-MSH. The class given is functional. The method, boiled down:
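In vitro Anolis carolinensis skin bioassay scoring melanosome dispersion as skin darkening. Solutions were made by serial dilution from a 10⁻⁴ M stock. Potency was calculated along the linear portion of the dose-response curve and standardized to α-MSH = 1.00.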

Turning to `CC(=O)N[C@@H](CO)C(=O)N[C@@H](Cc1ccc(O)cc1)C(=O)N[C@@H](CO)C(=O)N[C@H]1CSSC[C@@H](C(=O)N[C@@H](CCCCN)C(=O)N2CCC[C@H]2C(=O)N[C@H](C(N)=O)C(C)C)NC(=O)[C@H](Cc2c[nH]c3ccccc23)NC(=O)[C@@H](CCCN=C(N)N)NC(=O)[C@H](Cc2ccccc2)NC(=O)[C@@H](Cc2c[nH]cn2)NC(=O)[C@H](CCC(=O)O)NC1=O`, the results for the Potency in the assay with frog and in the assay on lizara were 10 and 2, respectively.

As for `CC(=O)N[C@H]1CSSC[C@@H](C(=O)N[C@@H](CCCCN)C(N)=O)NC(=O)[C@H](Cc2c[nH]c3ccccc23)NC(=O)[C@H](CCCN=C(N)N)NC(=O)[C@H](Cc2ccccc2)NC(=O)[C@H](Cc2c[nH]cn2)NC(=O)[C@H](CCC(=O)O)NC1=O`, the Potency in the assay with frog is 0.16; with lizara it was 0.07.

As for `CC(=O)N[C@H]1CSSC[C@@H](C(=O)N[C@@H](CCCCN)C(N)=O)NC(=O)[C@H](Cc2c[nH]c3ccccc23)NC(=O)[C@H](CCCN=C(N)N)NC(=O)[C@@H](Cc2ccccc2)NC(=O)[C@H](Cc2c[nH]cn2)NC(=O)[C@H](CCC(=O)O)NC1=O`, the Potency is 2.5 in the assay on frog and 3 with lizara.

Take `CC(=O)N[C@H]1CSSC[C@@H](C(N)=O)NC(=O)[C@H](Cc2c[nH]c3ccccc23)NC(=O)[C@H](CCCN=C(N)N)NC(=O)[C@H](Cc2ccccc2)NC(=O)[C@H](Cc2c[nH]cn2)NC(=O)[C@H](CCC(=O)O)NC1=O`: the results for the Potency with frog and in the assay on lizara were 0.06 and 0.003, respectively.

With `CC(=O)N[C@H]1CSSC[C@@H](C(N)=O)NC(=O)[C@H](Cc2c[nH]c3ccccc23)NC(=O)[C@H](CCCN=C(N)N)NC(=O)[C@@H](Cc2ccccc2)NC(=O)[C@H](Cc2c[nH]cn2)NC(=O)[C@H](CCC(=O)O)NC1=O`, the Potency was 0.75 in the assay on frog and 0.5 in the assay on lizara.
